Compounds with a hit are over-represented: about 2.3% of the library has one in this group of screens.
TRPC4 agonist: TRPC4 (mouse) channel activation. Q9QUQ5. 0.49% of 310,000 active. HEK293 TRPC4beta/mu-opioid, Fluo4 calcium fluorescence; active compounds read high. B-score at 10 µM;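 active = B-score above 5 SD of library B-scores, and initial fluorescence ratio not above library mean plus 5 SD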;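 also: positive B-score marks a calcium rise read as TRPC4 activation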
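System: HEK293 cells stably co-expressing mouse TRPC4beta and mu-opioid receptor; Schedule: Fluo4 dye loading 45 min at room temperature, 110 s recording; Detection: Fluo4 fluorescence, kinetic; Evaluation: B-scored integrated calcium fluorescence ratio; Controls: buffer (low) and maximal DAMGO (high).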
TRPC6 act: activators of mouse TRPC6 channel. Q61143. 0.13% of 310,000 active. HEK293-TRPC6 membrane potential dye fluorescence; active compounds read high. B-score at 10 µM;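 active = B-score of the integrated fluorescence ratio above library mean plus 3 SD, and starting fluorescence ratio within library mean plus 5 SD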;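 also: higher score means more depolarization so channel activation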
Target sequence (Q61143 whole entry, looked up): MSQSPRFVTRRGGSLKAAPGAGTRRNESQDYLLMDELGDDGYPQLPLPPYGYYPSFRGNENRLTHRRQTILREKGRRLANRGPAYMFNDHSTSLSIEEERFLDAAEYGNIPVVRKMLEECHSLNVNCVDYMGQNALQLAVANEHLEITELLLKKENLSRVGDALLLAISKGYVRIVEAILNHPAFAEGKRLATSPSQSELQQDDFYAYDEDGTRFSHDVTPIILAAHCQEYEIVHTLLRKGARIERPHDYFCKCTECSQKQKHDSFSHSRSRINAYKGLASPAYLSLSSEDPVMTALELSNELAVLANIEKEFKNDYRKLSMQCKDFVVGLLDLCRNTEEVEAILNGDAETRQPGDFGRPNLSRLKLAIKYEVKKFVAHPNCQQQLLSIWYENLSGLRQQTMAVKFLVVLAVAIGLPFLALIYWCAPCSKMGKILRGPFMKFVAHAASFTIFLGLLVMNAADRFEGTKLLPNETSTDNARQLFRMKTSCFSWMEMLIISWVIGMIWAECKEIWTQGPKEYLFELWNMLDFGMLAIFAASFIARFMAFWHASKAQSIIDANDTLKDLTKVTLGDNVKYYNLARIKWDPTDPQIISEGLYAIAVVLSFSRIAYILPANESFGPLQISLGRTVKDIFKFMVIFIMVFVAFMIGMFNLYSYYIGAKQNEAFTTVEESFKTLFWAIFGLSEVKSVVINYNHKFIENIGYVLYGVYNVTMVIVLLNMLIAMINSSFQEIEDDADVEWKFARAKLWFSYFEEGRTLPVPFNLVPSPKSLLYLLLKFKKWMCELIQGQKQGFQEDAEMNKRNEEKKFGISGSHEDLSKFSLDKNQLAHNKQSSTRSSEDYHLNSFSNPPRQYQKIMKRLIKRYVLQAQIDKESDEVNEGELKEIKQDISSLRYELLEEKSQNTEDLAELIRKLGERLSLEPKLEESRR
TRPC4 inh: blocks the mouse TRPC4 cation channel. Q9QUQ5. AID 2247. B-score at 10 µM. HEK293 TRPC4beta/mu-opioid, DAMGO-evoked Fluo4 calcium flux; active compounds read low. 0.39% of 300,000 active;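 active = B-score over 3 SD under the library average, no early fluorescence shift, positive overall ratio signal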
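Assay system – HEK293 line stably carrying TRPC4beta and mu-opioid receptor · Doses – single dose · Detection – Fluo4 calcium-dye fluorescence, kinetic read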
TRPC6 inh: mouse TRPC6 channel inhibition. 1.1% of 310,000 active. B-score at 10 µM. AID 2553. HEK293-TRPC6, membrane potential dye, ACh-evoked depolarization; active compounds read low;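 active = B-score under library mean minus 3 SD, initial fluorescence not abnormally high, positive integrated signal ratio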;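 also: B-score derived from integrated fluorescence ratio over the kinetic read; more negative B-score means stronger inhibition of depolarization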
TRPC4 PAM: allosteric potentiators of mouse TRPC4 channel; AID 2227; 0.42% of 310,000 active; B-score at 10 µM; HEK293 TRPC4beta/mu-opioid, DAMGO EC20, Fluo-4 Ca2+ flux; active compounds read high;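 active = B-score of calcium response area above 5 SD of library B-scores, with initial fluorescence ratio within 5 SD of library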
TRPC4 spec 2: mouse TRPC4 off-target activity of TRPC6 inhibitors, second screen; inhibition, % at 10 µM; shares compounds with TRPC6 inh; 42% of 920 active; HEK293 TRPC4/MOR, membrane potential dye fluorescence; channel activated by saturating DAMGO dose; AID 2776;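 active = compounds whose fluorescence signal differed from control wells by over 3 SD, either direction, in both duplicate plates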
TRPC4 spec: selectivity of TRPC6 inhibitors: effect on mouse TRPC4 | shares compounds with TRPC6 inh | HEK293 TRPC4/mu-opioid, membrane potential fluorescence | activity change, negative = inhibition, % at 10 µM | 61% of 920 active | AID 2777;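 active = rise or fall in signal beyond 3 SD of buffer-only wells in both replicate plates, either sign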;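 also: integrated kinetic ratio of fluorescence range over baseline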
HEK293 MPD ctr 2-1: parental HEK293 nonspecific activity of TRPC6 inhibitors, second screen | shares compounds with TRPC6 inh | parental HEK293 membrane potential dye fluorescence; maximal acetylcholine challenge after compound addition | signal change vs control, % at 10 µM | 31% of 920 active;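 active = membrane potential signal moving either way by over 3 SD of the maximum-effect control, in both duplicate plates, meaning non-specific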
HEK293 MPD ctr-1: parental HEK293 nonspecific activity of TRPC6 inhibitors. shares compounds with TRPC6 inh. parental HEK293 membrane potential dye fluorescence. membrane potential signal change, % at 10 µM. 60% of 920 active;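 active = membrane potential signal shifting up or down by more than 3 SD of buffer-only wells, on both duplicate plates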
HEK293 MPD ctr-2: counter-screen for TRPC6 modulators: effect in parental HEK293 cells; shares compounds with TRPC6 inh; 51% of 2,400 active; membrane potential dye fluorescence; membrane potential signal change, % at 10 µM;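 active = membrane potential signal moves up or down beyond 5 SD from buffer-only wells, on both duplicate plates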
HEK293 MPD ctr 2-2: second check of TRPC6 modulator effects in parental HEK293 cells; shares compounds with TRPC6 inh; AID 488926; 14% of 2,400 active; inhibition, % at 10 µM; membrane potential dye fluorescence; after compound, maximal acetylcholine stimulation;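 active = membrane potential signal drops by more than 5 SD from the mean control signal, in both duplicate plates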
TRPC4 ctr mod: mouse TRPC4 off-target activity of TRPC6 modulators; AID 488927; percent change from control (negative = decrease, positive = increase), % at 10 µM; 69% of 2,400 active; shares compounds with TRPC6 inh; HEK293 TRPC4/mu-opioid, membrane potential fluorescence;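 active = membrane potential signal moved up or down beyond 5 SD of buffer control wells, in both duplicate plates, actives on both sides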
TRPC4/MOR inh 2: second check of whether TRPC6 modulators also affect mouse TRPC4. shares compounds with TRPC6 inh. inhibition, % at 10 µM. 55% of 2,400 active. HEK293 TRPC4/mu-opioid, membrane potential dye fluorescence; stimulated with maximal-effect DAMGO. AID 488928;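 active = drop in membrane potential signal beyond 5 SD of the control wells in both duplicate plates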;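 also: TRPC4 counter screen for TRPC6 hits run under conditions tuned for TRPC6 not TRPC4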
TRPC6 block conf: mouse TRPC6 inhibitor confirmation; shares compounds with TRPC6 inh; HEK293-TRPC6, membrane potential dye, ACh-evoked depolarization; inhibition, % at 10 µM; 43% of 3,300 active;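 active = fluorescence ratio falls more than 5 SD below the full-stimulation control mean, in both duplicate runs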;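 also: integrated fluorescence ratio of peak minus minimum over baseline after agonist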
TRPC6 act conf: confirmation of mouse TRPC6 activators; HEK293-TRPC6 membrane potential dye fluorescence, FDSS; AID 488961; shares compounds with TRPC6 inh; 11% of 2,800 active; activation, % at 10 µM;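 active = ratio signal rise beyond 5 SD above unstimulated control wells' mean, seen in both duplicate runs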
Of the large screens only hits and unclear results are named; the others gave an inactive call (follow-up assays come after a bar, where shown).

O=C(c1ccco1)N1CCN(C(=O)c2ccccc2OC(=O)C23CC4CC(CC(C4)C2)C3)CC1	none
CCOC(=O)c1ccc(NC(=S)NCc2ccco2)cc1	TRPC6 inh -9.3 | TRPC4 spec 2 inactive | TRPC4 spec inactive | HEK293 MPD ctr 2-1 inactive | HEK293 MPD ctr-1 inactive | TRPC6 block conf inactive | TRPC6 act conf inactive
OCCN=c1cc(-c2ccccc2)oc2ccc(Cl)cc12	TRPC6 inh -8.8 | TRPC4 spec 2 67% | TRPC4 spec -28% | HEK293 MPD ctr 2-1 inactive | HEK293 MPD ctr-1 -356% | TRPC6 block conf 55% | TRPC6 act conf inactive
CCOC(=O)[C@@H]1[C@H]2COc3ccc(Br)cc3[C@@H]2N2C(=O)N(c3ccc(Cl)cc3)C(=O)[C@]12C	none
Cc1cc(Cl)ccc1Oc1ncnc2oc(-c3ccccc3)cc12	none
CNCCCOc1cccc(Oc2ccccc2)c1	TRPC6 inh -5.11, TRPC4 PAM 10 | HEK293 MPD ctr-2 100.0% | HEK293 MPD ctr 2-2 inactive | TRPC4 ctr mod 12.5% | TRPC4/MOR inh 2 35.0% | TRPC6 block conf 52.5% | TRPC6 act conf inactive
CCCCN(CC)CCCNC(=S)Nc1ccc2nc(N3CCN(C)CC3)cc(C)c2c1	none
CCC(C)(C)c1ccc(OCCCC[n+]2ccc(C)cc2)c(C(C)(C)CC)c1	TRPC6 inh -6.2 | HEK293 MPD ctr-2 inactive | HEK293 MPD ctr 2-2 inactive | TRPC4 ctr mod -14% | TRPC4/MOR inh 2 inactive | TRPC6 block conf inactive | TRPC6 act conf inactive
CCCCC(O)(CCN1CCOCC1)c1ccc(Cl)cc1 (stereo not given)	TRPC6 inh -8.9 | TRPC4 spec 2 inactive | TRPC4 spec 8.8% | HEK293 MPD ctr 2-1 30% | HEK293 MPD ctr-1 5.8% | TRPC6 block conf 65% | TRPC6 act conf inactive
COCCCNC(=O)CCn1nc(-c2ccc(Cl)cc2)ccc1=O	TRPC6 inh -5.2 | HEK293 MPD ctr-2 inactive | HEK293 MPD ctr 2-2 inactive | TRPC4 ctr mod inactive | TRPC4/MOR inh 2 inactive | TRPC6 block conf inactive | TRPC6 act conf inactive
CCSc1nnc(NC(=O)[C@@H](NC(=O)c2cc(OC)cc(OC)c2)C(C)C)s1	none
O=C(Nc1cc(S(=O)(=O)N2CCOCC2)ccc1N1CCOCC1)c1cnccn1	none
CN(C)CCN(C(=O)c1ccc2c(c1)OCCO2)c1nc2c(Cl)cccc2s1	TRPC6 inh -7.2 | TRPC4 spec 2 26% | TRPC4 spec -22% | HEK293 MPD ctr 2-1 inactive | HEK293 MPD ctr-1 -288% | TRPC6 block conf 98% | TRPC6 act conf inactive
COc1ccc2c(C)cc(N3CCN(c4ccc(F)cc4)CC3)nc2c1	none
COc1cccc(-c2cc3nc4c(c(N5CCC6(CC5)OCCO6)n3n2)CCC4)c1	none
CN(C)CCCNc1oc(-c2cccc(Cl)c2)nc1C#N	TRPC6 inh -6.8 | TRPC4 spec 2 inactive | TRPC4 spec inactive | HEK293 MPD ctr 2-1 inactive | HEK293 MPD ctr-1 inactive | TRPC6 block conf inactive | TRPC6 act conf inactive
CC1=CC(C)(C)N(C(=O)CNC2CCCC2)c2cc(C)ccc21	TRPC6 inh -6.4 | HEK293 MPD ctr-2 125% | HEK293 MPD ctr 2-2 inactive | TRPC4 ctr mod 31% | TRPC4/MOR inh 2 45% | TRPC6 block conf 54%
COc1cccc(C(=O)Nc2ccc3nc(N4CCOCC4)cc(C)c3c2)c1	TRPC6 inh -5.9 | HEK293 MPD ctr-2 -154% | HEK293 MPD ctr 2-2 inactive | TRPC4 ctr mod -26% | TRPC4/MOR inh 2 30% | TRPC6 block conf inactive | TRPC6 act conf inactive
Cc1oc(-c2ccc(Cl)cc2)nc1CN1CCC(C(=O)NCC2CCCO2)CC1 (stereo not given)	none
O=C(NCC1CCCN1S(=O)(=O)c1cccs1)c1c(F)cccc1F (stereo not given)	none
Cc1ccc(C)c2[nH]c(=O)c(CN(CCN3CCCC3)C(=O)Nc3cccc(Cl)c3)cc12	TRPC6 inh -6.8 | HEK293 MPD ctr-2 inactive | HEK293 MPD ctr 2-2 67% | TRPC4 ctr mod inactive | TRPC4/MOR inh 2 80% | TRPC6 block conf 60% | TRPC6 act conf inactive
COCCCNCCCOc1ccc(Cl)cc1C(C)(C)C	none
Brc1ccc(CNc2nc3ccccc3n2CCN2CCCCC2)cc1	TRPC6 inh -5.2 | HEK293 MPD ctr-2 inactive | HEK293 MPD ctr 2-2 inactive | TRPC4 ctr mod 15% | TRPC4/MOR inh 2 89% | TRPC6 block conf 38% | TRPC6 act conf inactive
CN1CCCC(C(=O)C(C#N)c2ccccc2)C1 (stereo not given)	none
CC(C(=O)Nc1ccc([N+](=O)[O-])cc1)N1CCN(C/C=C/c2ccccc2)CC1 (stereo not given)	TRPC6 inh -6 | HEK293 MPD ctr-2 inactive | HEK293 MPD ctr 2-2 inactive | TRPC4 ctr mod inactive | TRPC4/MOR inh 2 54% | TRPC6 block conf inactive | TRPC6 act conf inactive

Compound activity from PubChem.
